# Active and inactive are the calls of the source. The rule behind the calls is not given here.
# Legend:
# Dipeptidyl peptidase 2 = Dipeptidyl peptidase 2 (Rattus norvegicus, UniProt Q9EPB1); experiment: Inhibition of rat kidney DPP2 after 60 mins
# Summary of the method: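 Rat kidney DPP-2, partially purified, preincubated with compound (DMSO) for 20 min at room temperature in […] buffer pH 5.5. Reaction started with H-Lys-Ala-pNA, added at 1 mmol/L, and run 60 min at 37 °C. A405 read at start and end against substrate-only and no-compound wells. IC50 from concentration-response curves, mean with 95% CI (n = 3).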
# Dipeptidyl peptidase 9 = Dipeptidyl peptidase 9 (Homo sapiens, UniProt Q86TI2); experiment: Inhibition of FLAG-tagged human DPP9 expressed in human 293F cells after 90 mins; type: cell-based
# Chain of Dipeptidyl peptidase 9 (Q86TI2 whole entry): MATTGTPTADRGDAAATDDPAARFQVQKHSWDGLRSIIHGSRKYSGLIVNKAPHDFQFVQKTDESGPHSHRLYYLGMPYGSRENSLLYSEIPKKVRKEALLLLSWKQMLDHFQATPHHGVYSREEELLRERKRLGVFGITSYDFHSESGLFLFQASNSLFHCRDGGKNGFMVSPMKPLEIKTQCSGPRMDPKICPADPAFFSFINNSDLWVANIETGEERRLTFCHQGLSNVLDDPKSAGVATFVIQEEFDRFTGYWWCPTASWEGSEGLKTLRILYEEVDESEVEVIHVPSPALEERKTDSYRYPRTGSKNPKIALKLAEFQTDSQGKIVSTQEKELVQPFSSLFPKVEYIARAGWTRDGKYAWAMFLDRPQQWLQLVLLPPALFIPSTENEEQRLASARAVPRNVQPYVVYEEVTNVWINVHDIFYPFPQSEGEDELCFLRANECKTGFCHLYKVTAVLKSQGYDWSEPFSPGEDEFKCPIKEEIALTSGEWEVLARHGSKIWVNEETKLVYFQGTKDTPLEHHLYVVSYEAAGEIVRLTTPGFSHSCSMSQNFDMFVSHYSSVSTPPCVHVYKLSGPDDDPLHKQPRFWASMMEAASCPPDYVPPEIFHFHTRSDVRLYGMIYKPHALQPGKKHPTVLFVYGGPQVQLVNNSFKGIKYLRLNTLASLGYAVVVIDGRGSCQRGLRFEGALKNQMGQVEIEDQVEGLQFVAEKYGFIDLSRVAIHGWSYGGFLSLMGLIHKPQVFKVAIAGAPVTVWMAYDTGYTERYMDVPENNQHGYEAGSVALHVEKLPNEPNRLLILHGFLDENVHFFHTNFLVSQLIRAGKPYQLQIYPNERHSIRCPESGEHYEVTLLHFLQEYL
# Dipeptidyl peptidase 8 = Dipeptidyl peptidase 8 (Homo sapiens, UniProt Q6V1X1); experiment: Inhibition of FLAG-tagged human DPP8 expressed in human 293F cells after 90 mins; type: cell-based
# Chain of Dipeptidyl peptidase 8 (Q6V1X1 whole entry): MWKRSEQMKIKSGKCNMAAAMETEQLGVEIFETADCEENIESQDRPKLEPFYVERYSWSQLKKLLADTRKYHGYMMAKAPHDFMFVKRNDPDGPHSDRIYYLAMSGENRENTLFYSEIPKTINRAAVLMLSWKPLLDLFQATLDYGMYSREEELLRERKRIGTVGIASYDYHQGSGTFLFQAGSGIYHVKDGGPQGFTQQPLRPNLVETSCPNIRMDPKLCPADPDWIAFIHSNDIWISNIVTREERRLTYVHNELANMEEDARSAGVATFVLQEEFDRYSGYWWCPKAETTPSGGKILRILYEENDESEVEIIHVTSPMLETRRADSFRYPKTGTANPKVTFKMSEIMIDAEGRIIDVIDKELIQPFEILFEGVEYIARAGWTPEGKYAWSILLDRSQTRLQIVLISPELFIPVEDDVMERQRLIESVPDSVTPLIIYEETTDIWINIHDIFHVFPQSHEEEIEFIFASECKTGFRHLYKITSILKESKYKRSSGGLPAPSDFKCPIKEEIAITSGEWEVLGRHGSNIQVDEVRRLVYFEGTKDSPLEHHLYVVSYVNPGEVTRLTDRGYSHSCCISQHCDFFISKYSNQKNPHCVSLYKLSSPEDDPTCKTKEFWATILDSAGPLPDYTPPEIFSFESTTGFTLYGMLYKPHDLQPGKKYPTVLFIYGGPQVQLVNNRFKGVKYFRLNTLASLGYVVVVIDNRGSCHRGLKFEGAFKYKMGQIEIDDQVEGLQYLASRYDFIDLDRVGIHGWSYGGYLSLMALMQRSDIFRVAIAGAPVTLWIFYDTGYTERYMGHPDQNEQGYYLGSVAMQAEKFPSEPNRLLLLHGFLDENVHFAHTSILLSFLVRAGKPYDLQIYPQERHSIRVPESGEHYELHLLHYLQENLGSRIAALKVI
# [1] = Bioavailability in rat at 0.1 mg/kg, iv and 1 mg/kg, po; type: ADME, organism-based; settings: in vivo
# Summary of the method: (§1)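 Single doses to rats (n = 3) and dogs (n = 4), intravenous 0.1 mg/kg and oral 1.0 mg/kg. Plasma obtained from serial blood samples and deproteinized with acetonitrile containing an internal standard. Supernatant diluted with 0.01 mol/L ammonium acetate. Drug quantified by LC/MS/MS. Values given as mean ± deviation.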
# [2] = Half life in rat at 1 mg/kg, po; type: ADME, organism-based; parameters: dose 1 mg/kg, route oral; settings: in vivo; summary of the method: as §1
# [3] = Metabolic stability in human liver microsomes assessed as compound remaining at 1 uM after 20 mins relative to basal level; type: ADME, Microsome; settings: read-out: Stability
# Summary of the method: (§2)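 Rat, dog or human hepatic microsomes ([…] final) mixed on ice with 1 μmol/L compound. Reaction started with NADPH and run 20 min at 37 °C, then stopped with ice-cold acetonitrile. Zero-time controls stopped before compound addition. Supernatant analysed by HPLC-UV. Result given as % remaining.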
# Rattus norvegicus = experiment: Antidiabetic activity in po dosed fatty Wistar rat assessed as reduction of blood glucose excursion administered 60 mins before glucose challenge by oral glucose tolerance test; type: functional, organism-based
# Summary of the method: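 Female Wistar fatty rats, 13 weeks old, fasted overnight and grouped by plasma glucose and body weight (n = 6). Oral vehicle (0.5% methylcellulose) or 0.03, 0.1, 0.3 and 1 mg/kg as free base of the monohydrate. Oral glucose 1 g/kg given 1 h later. Tail-vein blood taken at 0, 10, 30 and 60 min. Plasma glucose measured enzymatically and insulin by ELISA.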
# [4] = Metabolic stability in rat liver microsomes assessed as compound remaining at 1 uM after 20 mins relative to basal level; type: ADME, Microsome; settings: read-out: Stability; summary of the method: as §2
# [5] = Solubility of the compound at pH 6.8 after 2 hrs; type: physicochemical; settings: buffer
# Summary of the method: (§3)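 Thermodynamic solubility in Japanese Pharmacopoeia 15th ed. first fluid (pH 1.2) or second fluid (pH 6.8), incubated 2 h at 37 °C. Precipitate removed by filtration and filtrate quantified by HPLC.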
# [6] = Bioavailability in dog at 0.1 mg/kg, iv and 1 mg/kg, po; type: ADME, organism-based, Canis lupus familiaris; settings: in vivo; summary of the method: as §1
# [7] = Half life in dog at 1 mg/kg, po; type: ADME, organism-based, Canis lupus familiaris; parameters: dose 1 mg/kg, route oral; settings: in vivo; summary of the method: as §1
# [8] = Solubility of the compound at pH 1.2 after 2 hrs; type: physicochemical; settings: buffer; summary of the method: as §3
# [9] = Metabolic stability in dog liver microsomes assessed as compound remaining at 1 uM after 20 mins relative to basal level; type: ADME, Canis lupus familiaris, Microsome; settings: read-out: Stability; summary of the method: as §2
# Canis familiaris = organism: Canis familiaris; settings: Canis lupus familiaris; Plasma; 0.5 mg/kg
# Chain of Dipeptidyl peptidase 2 (Q9EPB1 whole entry): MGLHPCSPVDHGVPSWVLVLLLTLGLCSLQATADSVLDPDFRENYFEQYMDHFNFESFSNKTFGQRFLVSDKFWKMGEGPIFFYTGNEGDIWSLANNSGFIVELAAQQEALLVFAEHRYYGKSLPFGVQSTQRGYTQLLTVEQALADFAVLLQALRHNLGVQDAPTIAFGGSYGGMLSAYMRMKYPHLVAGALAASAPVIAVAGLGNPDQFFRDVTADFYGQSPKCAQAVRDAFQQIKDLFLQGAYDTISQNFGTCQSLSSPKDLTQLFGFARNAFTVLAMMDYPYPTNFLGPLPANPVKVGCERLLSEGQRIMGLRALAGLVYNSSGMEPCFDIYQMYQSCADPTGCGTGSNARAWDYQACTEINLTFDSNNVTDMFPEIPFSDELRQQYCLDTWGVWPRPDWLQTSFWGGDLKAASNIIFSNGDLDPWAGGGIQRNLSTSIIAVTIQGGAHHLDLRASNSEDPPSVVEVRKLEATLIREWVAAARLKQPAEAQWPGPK
Compound,IC50 (Dipeptidyl peptidase 2) [µM],IC50 (Dipeptidyl peptidase 8) [µM],other results
CCc1nc(CC(C)(C)C)c(CN)c(-c2ccc(C)cc2)c1C(=O)O,4,,
Cc1ccc(-c2c(CN)c(CC(C)C)nc(C)c2C(=O)O)cc1,5.6,,
Cc1ccc(-c2c(CN)c(CC(C)(C)C)nc(C)c2C(=O)O)cc1,10,,
Cc1ccc(-c2c(CCC(=O)O)c(C)nc(CC(C)C)c2CN)cc1,1.1,> 30,IC50 (Dipeptidyl peptidase 9): > 30 µM
CCCc1nc(CC(C)(C)C)c(CN)c(-c2ccc(C)cc2)c1C(=O)O,2,,
Cc1ccc(-c2c(CC(=O)O)c(C)nc(CC(C)(C)C)c2CN)cc1,,> 100,IC50 (Dipeptidyl peptidase 9): > 100 µM
Cc1ccc(-c2c(CN)c(CC(C)(C)C)nc(CC(C)C)c2C(=O)O)cc1,1.5,,
Cc1ccc(-c2c(CN)c(CC(C)(C)C)nc(C(C)C)c2C(=O)O)cc1,1.6,,
CCc1nc(CC(C)(C)C)c(CN)c(-c2ccc(C)cc2)c1CC(=O)O.O,> 100,> 100,"bioavailability [1]: 53.3%; half-life [2]: 5.74 h; remaining at 20 min, 1 µM [3]: 100%; Activity (Rattus norvegicus): Dose-dependent effect; remaining at 20 min, 1 µM [4]: 100%; solubility at 2 h [5]: 930 µg/mL; bioavailability [6]: 88%; half-life [7]: 4.97 h; solubility at 2 h [8]: > 1000 µg/mL; remaining at 20 min, 1 µM [9]: 96.8%; inhibition (Canis familiaris): Active"
CCCCc1nc(C)c(C(=O)O)c(-c2ccc(C)cc2)c1CN,11,,
Cc1ccc(-c2c(CC(=O)O)c(C)nc(CC(C)C)c2CN)cc1,50,> 30,IC50 (Dipeptidyl peptidase 9): > 30 µM
Cc1ccc(-c2c(CN)c(CC(C)(C)C)nc(Cc3ccccc3)c2C(=O)O)cc1,0.25,,
